Experimental data gathered from unrelated publications.
Each line is one published result; the experiments were not run side by side.
MET: Hepatocyte growth factor receptor (MET, Homo sapiens, UniProt P08581)
MET Y1235D: Hepatocyte growth factor receptor (MET, Homo sapiens, UniProt P08581, Y1235D)
MET M1250T: Hepatocyte growth factor receptor (MET, Homo sapiens, UniProt P08581, M1250T)

Structure (SMILES) | target | effect on | technique | tested at | remaining binding [%]
CC1=C(C#N)C(c2ccc3c(c2)c(NC(=O)c2ccccc2C)nn3C)C(C#N)=C(C)N1 | MET | cell-free assay | competition with immobilised ligand | 1 µM | 24
C[C@@H]1CCN(c2nccc(-c3cnn4ncccc34)n2)C1 | MET Y1235D | binding |  | 1 µM | 79
CN(C(=O)c1ccccc1)c1cc(N(C)c2ccc3c(c2)CCc2ccc(C(=O)NCCN4CCOCC4)cc2C3=O)ccc1F | MET Y1235D | cell-free assay | competition with immobilised ligand | 1 µM | 85
CCN1CCN(Cc2ccc(C(=O)Nc3ccc(C)c(Oc4ccc5c(c4)CC(=O)N5)c3)cc2C(F)(F)F)CC1 | MET | binding | competition with immobilised ligand | 1 µM | 100
N[C@H]1CCN(c2nccc(-c3cnn4ncccc34)n2)C1 | MET | binding |  | 1 µM | 90
CC(=O)N1CCC(c2ccc(C(=O)NC3=NCCN3)cc2C(F)(F)F)CC1 | MET M1250T | cell-free assay | competition with immobilised ligand | 1 µM | 84
COc1ccnn2ncc(-c3ccnc(N(C)C)n3)c12 | MET | binding |  | 1 µM | 92
O=C(NCC1CCOCC1)c1n[nH]cc1NC(=O)c1c(F)cccc1F | MET Y1235D | binding | competition with immobilised ligand | 1 µM | 97
F[C@@H]1CCN(c2nccc(-c3cnn4ncccc34)n2)C1 | MET | binding |  | 1 µM | 90
O=C(NCCCN1CCOCC1)c1ccc(Nc2nccc(-c3cc4ccccc4s3)n2)cc1 | MET | binding | competition with immobilised ligand | 1 µM | 100
C[C@H](NC(=O)c1cnc2n1[C@](C)(Cc1ccc(C#N)cc1)C(=O)N2c1cc(Cl)c(F)c(Cl)c1)C(=O)NC1(c2ccccn2)CC1 | MET | cell-free assay | competition with immobilised ligand | 1 µM | 100
O=C(NCCCN1CCOCC1)c1ccc(Nc2ncc(Cl)c(-c3ccc(Cl)s3)n2)cc1 | MET M1250T | binding | competition with immobilised ligand | 1 µM | 13
COc1cnc(Nc2cccc(S(N)(=O)=O)c2)nc1N1CCN(c2ccccc2)C(=O)C1 | MET | binding | competition with immobilised ligand | 1 µM | 100
COc1ncc2cc3ccccc3nc2c1C#N | MET Y1235D | cell-free assay | competition with immobilised ligand | 5 µM | 80
CN(C)C(=O)Cn1cc(-c2nc(C3(c4ccc(-c5cnc(N)nc5)cc4)CC3)no2)cn1 | MET M1250T | cell-free assay | competition with immobilised ligand | 1 µM | 100
O=C(c1ccc(Nc2ncc(Cl)c(-c3ccc(Cl)s3)n2)cc1)N1CCC(N2CCCC2)CC1 | MET M1250T | binding | competition with immobilised ligand | 1 µM | 6.5
CC1CCCN1c1nccc(-c2cnn3ncccc23)n1 (stereo not drawn) | MET | binding |  | 1 µM | 96
FC(F)(F)c1ccc2c(c1)nc(-c1cccnc1)n2C1CC1 | MET Y1235D | cell-free assay | competition with immobilised ligand | 1 µM | 100
